# Assay results as given in the EternaBench riboswitch data.
# Test system: MS2 coat protein
# Experiment: apparent Kd, MS2 coat protein; higher = weaker binding; RNA-MaP array; FMN 200 µM where present
# Summary of the method: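 Green signal was scaled to red-channel RNA signal and control-cluster median Fmax, and the apparent Kd was taken as the median of filtered per-cluster binding-curve fits. The binding series used SNAP-549-labelled MS2 coat protein from 0.7 or 1.5 nM, doubling to 3 µM, on designs transcribed by stalled E. coli RNA polymerase on Illumina sequencing-chip clusters. Each series ran without and then with constant ligand in 100 mM Tris-HCl pH 7.5, 80 mM KCl, 4 mM MgCl2, BSA, DTT, yeast tRNA and Tween-20.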
# [1] = designed as: OFF switch for flavin mononucleotide, no ligand
# [2] = ligand present: flavin mononucleotide, designed as: OFF switch for flavin mononucleotide
# [3] = designed as: ON switch for flavin mononucleotide, no ligand
# [4] = ligand present: flavin mononucleotide, designed as: ON switch for flavin mononucleotide
Sequence,apparent Kd [1],apparent Kd [2],apparent Kd [3],apparent Kd [4]
CCCAUGUUAGGAUAUCGGCUCCGCCGUUCCACAUGGCGCUCCGAGAAGGAACAUGAGGAUCACCCAUGUAAAGA,0.0391 µM,0.14 µM,–,–
CCCGCGAUGUCAGGAUAUAGUCGGAGGUUCAGACUAGAAGGGACAUGAGGAUCACCCAUGUGCGUGAAAAUUUAAAACCUAGGU,0.0515 µM,0.191 µM,–,–
CCCGGGUUAGGAUAUUUGGGCCCGGGCGAACGCCCGGGCCCGGAGAAGGGACAUGAGGAUCACCCAUGUCCGGG,0.0212 µM,0.0192 µM,–,–
CCCGUGUGAGGAUAUCGUUCGCUUGGCGUUUGUCGGGUGGGCGAGAAGGUACAUGAGGAUCACCCAUGUGCGGG,0.172 µM,0.422 µM,–,–
CCCUAAUAUCGAGGAUAUGUCUAGACACAUGAGGAUCACCCAUGUAUGUGUAUAGAAGGCGAUAUUAACAGCAUGUUACAUCCC,–,–,0.0462 µM,0.0217 µM
CCCUAGGGAGGAUAUCCAAUAUAUGACAUGAGGAUCACCCAUGUUUCCACUCGUACCUCCGGAGAAGGCCCAUCCC,0.0263 µM,0.0245 µM,–,–
CCGAAUAAGCAGGAUAUCGUAUCGGAAACGAUACGAGAAGGGCUAACAUGAGGAUCACCCAUGUUCCUUAACGG,0.0221 µM,0.0235 µM,–,–
CCGAAUAUGCAGGAUAUCGUAUCGGAAACGAUACGAGAAGGGUAAACAUGAGGAUCACCCAUGUUCCUUAACGG,0.0206 µM,0.0222 µM,–,–
CCGACCCAAGGAUAUUGUACUGCUGACAUGAGGAUCACCCAUGUAUGUUAACUCGGCCGACGAGAAGGUGGCGACA,0.0268 µM,0.0239 µM,–,–
CCGAUACGAGGAUAUACAUGAGGAUCACCCAUGUAGUGGACCGAGCGUCGGUGUCUCAGUAGAAGGCGUUAAGA,0.0162 µM,0.0173 µM,–,–
CCGCGCUGUCGAGAGGAUAUGCGGUGAUGGACAUGAGGAUCACCCAUGUUAGCGAUAGCAUUACUGUAGAAGGCUCUACGGCGGC,–,–,0.0166 µM,0.0173 µM
CCGCUGUUAGGAUAUCUGAAGCUUCAAUGGAAGUCUUCAUUGGAGAAGGGACAUGAGGAUCACCCAUGUAGGGA,0.192 µM,0.253 µM,–,–
CCGGAAACGGGUAGCCUGACAUGAGGAUCACCCAUGUGAUCCUAGGAUAUGGAUCCUAAUUGGAUCCAGAAGGAGGUUGGCUAC,–,–,1.28 µM,0.368 µM
CCGGAAACGGGUAGCUGACAUGAGGAUCACCCAUGUGUAUCACAGGAUAUGGAUCCUAAUUGGAUCCAGAAGGGUGUCAGCUAC,–,–,1.13 µM,0.105 µM
CCGGAAAUAGAGGAUAUCGUAUCGGAUACGAUACGAGAAGGCUGUACAUGAGGAUCACCCAUGUGUCCUACCGG,0.0112 µM,0.0215 µM,–,–
CCGGAAAUGGAGGAUAUCGUAUCGGAUACGAUACGAGAAGGCUAUACAUGAGGAUCACCCAUGUGUCCUACCGG,0.0126 µM,0.0201 µM,–,–
CCGGAUACGGGUAGCCUGACAUGAGGAUCACCCAUGUAAUACGAGGAUAUGGAUCCUAAUUGGAUCCAGAAGGUGUCAGGCUAC,–,–,1.31 µM,0.734 µM
CCGGAUAUGCAGGAUAUCGAAUCGGAAACGAUUCGAGAAGGGUAUACAUGAGGAUCACCCAUGUGUCCUACCGG,0.0249 µM,0.0316 µM,–,–
CCGGCCGCCGUGAGGAUAUGCCCGCGCGCCCGCGGGCAGAAGGCACAUGAGGAUCACCCAUGUCCUGCGGUCCC,0.0201 µM,0.119 µM,–,–

Sequence,apparent Kd [1],apparent Kd [2],apparent Kd [3],apparent Kd [4]
CCGGCUUAGGAGGAUAUAGGAGUCGAUAGACACCUAGAAGGCCUAACAUGAGGAUCACCCAUGUGUCCUACCGG,0.0178 µM,0.0615 µM,–,–
CCGGGCGGUUUGCCCACACUGUCACAGGAUAUGCCCAAAACAUGAGGAUCACCCAUGUCAAAUACGCAGAAGGGUGAUCGGAAA,–,–,0.0558 µM,0.037 µM
CCGUAGAGAGGAUAUACAUGAGGAUCACCCAUGUGACAUCGAACGAUGUCGCCUAGUCGUAGAAGGUUCAAACG,0.0254 µM,0.0248 µM,–,–
CCGUCAAUCGAGAAGGGCCUAUGUGCUACAUCGGCAGGAUAUCGACAUGAGGAUCACCCAUGUUGGCGAUCCUUUUUGGCGGAC,0.156 µM,0.0241 µM,–,–
CCUAAGGACACAGGAUAUAGCGUGGUGGCUGGGCUCCCACGGCGAGCGGCGCUAGAAGGGUGACCACAUGAGGAUCACCCAUGU,–,–,0.538 µM,0.148 µM
CCUAAGGACACAGGAUAUAGCGUGGUGGCUGUGCUCCAACGGCGAGCGGCGCUAGAAGGGUGACCACAUGAGGAUCACCCAUGU,–,–,0.665 µM,0.177 µM
CCUAUACAUGAGGAUCACCCAUGUCAGGAUAUAGAAAGCCGCGGAAUAGGACACGGCACUAGAAGGGACUGGCU,0.0297 µM,0.0361 µM,–,–
CCUAUGUGAGGAUAUCACUGGUCUGCUCACUAGAUGAUCAGUGAGAAGGCACAUGAGGAUCACCCAUGUCAGUG,0.183 µM,0.0417 µM,–,–
CCUAUGUGAGGAUAUCACUGGUCUUUUCAUUAGAUGAUCAGUGAGAAGGCACAUGAGGAUCACCCAUGUCAGUG,0.0907 µM,0.0267 µM,–,–
CCUCCACAUGAGGAUCACCCAUGUCAGGAUAUCGUGUGCGCGUUUUCGGUCUUUCGCGCGAGAAGGGACGUCUG,0.0269 µM,0.0301 µM,–,–
CCUCCACAUGAGGAUCACCCAUGUCAGGAUAUCGUGUGUUUUUUUUCGGUCGUGCGUGCGAGAAGGGACGUCUU,0.026 µM,0.0297 µM,–,–
CCUCUACAUGAGGAUCACCCAUGUGAGGAUAUCUCGGAGCAGCCUAUUAAGGCGCUCCAGAGAAGGCACGUGUA,0.0193 µM,0.0283 µM,–,–
CCUGACGCAUCAGGAUAUGCUUACAUCCAUGUUGCAGAAGGGAUGCGUUCUGAAAACAUGAGGAUCACCCAUGUAAGCGGCCAA,–,–,0.082 µM,0.0522 µM
CCUGAGUGUCUAGGAUAUGCAUACCCGAGCUUUGCAGAAGGAGACAUGAGGAUCACCCAUGUGGACUUGGCAGGUCUCGCACCA,0.00591 µM,0.00759 µM,–,–
CCUGUGUGAGGAUAUGUACUGCUCCUGUCCAACAGUGUAGAGCAGAAGGCACAUGAGGAUCACCCAUGUGAAAA,0.0262 µM,0.0231 µM,–,–
CCUUAACAUGAGGAUCACCCAUGUGAGGAUAUGAUGCAGCAGUGGUCUACGCUGUGCAUCAGAAGGUACAUGGU,0.0359 µM,0.145 µM,–,–
CCUUCAGCGAACGAUACGAAUGGACAUGAGGAUCACCCAUGUAGAAGGACAGGAGAAUAACGACUGUAGGAUAUACAUUUAGUG,0.0223 µM,0.0286 µM,–,–
CCUUGACAUGAGGAUCACCCAUGUGAGGAUAUAGAAUACUUCAUACACUGACCUCCUUCUAGAAGGCACAUCUC,0.0153 µM,0.0151 µM,–,–
CCUUUGAAGAUCCUAGAUUUCGACAUGAGGAUCACCCAUGUGCAGGAUAUCGUGCCAGUGAUGUGCGAGAAGGGCAGUCUCUGC,0.0508 µM,0.0551 µM,–,–

Sequence,apparent Kd [1],apparent Kd [2],apparent Kd [3],apparent Kd [4]
CGAAAAUUUCAGAAGGACCAAUUCCACAUGAGGAUCACCCAUGUCGAUGGUAGGAUAUGGAGUUGUGGACAGGGUGGAUGUUCC,–,–,0.122 µM,0.0126 µM
CGAAACAACACAACGAAGCAGGUACCAGAAGGGACGGCGUCACAUGAGGAUCACCCAUGUUGCAGUCAGGAUAUGGGCCAUCCU,–,–,0.0331 µM,0.00695 µM
CGAAAUGAUAGAGGAUAUGUUUAACAUGAGGAUCACCCAUGUGACAUGGGAUUAAUAUAUAACUUACAGAAGGCUAUUCAAUCG,0.0387 µM,0.0521 µM,–,–
CGAACUAAGUAGAAGGCUGUCUUAAAAUAGGACAGAGGAUAUACAUGAGGAUCACCCAUGUACUCCUUUAAUAAGUUCGAAAUA,0.00522 µM,0.00613 µM,–,–
CGAAGUCCGUAGAAGGGUGACAUGAGGAUCACCCAUGUGCGAGCGGAGGGAGUCAUCGGCUCGCCACAGGAUAUACGGAGCACG,–,–,0.0581 µM,0.0492 µM
CGACAGUCAGGAUAUGCAAAAAAAAAAAAAAAAAAAAAAAAGCAGAAGGGACAUGAGGAUCACCCAUGUCGUCG,0.0595 µM,0.0452 µM,–,–
CGAGUUUUUGAGAAGGCAUAUUAUAUUAUACCACAUGUUUACAUGAGGAUCACCCAUGUUUCCUAUGAGGAUAUCAGAAUGUCG,0.00934 µM,0.00733 µM,–,–
CGAUAACAUAGUUAUCCGUAGCGAACAUGAGGAUCACCCAUGUAGGAUAUGUUACUAAACUAGUAACAGAAGGACAUGAGUCUU,0.0349 µM,0.263 µM,–,–
CGAUAGGACAGAGGAUAUACACAUGAGGAUCACCCAUGUGAUUACAACGCGUAAGCUCCAAACAUGUAGAAGGCUGUCCUAUCG,0.0175 µM,0.0206 µM,–,–
CGAUAUUAUGUCAGGAUAUACAUUGCGAAAGCAAUGUAGAAGGGACAUGAGGAUCACCCAUGUUCCUACUAUCG,0.0123 µM,0.0157 µM,–,–
CGAUGACAUAGUCAUCCGUAACGGACAUGAGGAUCACCCAUGUAGGAUAUGCUACUCAACGAGUAGCAGAAGGACAUGAGUCUU,0.0383 µM,0.347 µM,–,–
CGAUGUUAUGUCAGGAUAUGCAUUGCGAAAGCGAUGCAGAAGGGACAUGAGGAUCACCCAUGUCCUAACCAUCG,0.0123 µM,0.0188 µM,–,–
CGCAAACAUGAGGAUCACCCAUGUGAGGAUAUGUGAGCACGAGAAAGAUAAAGUGAGCACAGAAGGCACAAGCG,0.0604 µM,0.0629 µM,–,–
CGCAACUUUUCUCAUGUAAACAUGAGGAUCACCCAUGUAAUGAGAAGGAGGAGAAAGAGAGAAUCCUAGGAUAUCAGAGUUGCG,0.00629 µM,0.00653 µM,–,–
CGCAAUAUACAGAAGGAGUUAUUGAGAGGUUUACUAGGAUAUGUUCACAUGAGGAUCACCCAUGUCAUAUGGUUUUUUAUUGCG,0.0136 µM,0.0114 µM,–,–
CGCACUGAUAGAGGAUAUGUUGUACAUGAGGAUCACCCAUGUGUUUUUGUAUCAAUAUUAGUGAAACAGAAGGCUAUUAGUGCG,0.00565 µM,0.00465 µM,–,–
CGCACUGAUAGAGGAUAUGUUUUACAUGAGGAUCACCCAUGUGUACAAGGAUCAAUAUAUUAGUAACAGAAGGCUAUUUGUGCG,0.0217 µM,0.0191 µM,–,–
CGCAUAUAUGUAAGGAUAUCUGCUUCGCAGAGGCAAGAGAAGGUACAUGAGGAUCACCCAUGUAUUUAAGGCGG,0.0226 µM,0.0256 µM,–,–
